Screening data as filed in PubChem BioAssay.
Shown are actives, neighbours in structure and some others; about 3.5% of the full set was active somewhere.
MrgX1 agonist: human MrgX1 receptor agonism, primary screen; Q96LB2; MrgX1-HEK293 cells, Fluo-4 calcium fluorescence, agonist mode; active compounds read high; actives 0.44% (n = 310,000); B-score at 10 µM; AID 588627;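 active = calcium response B-score plate-corrected fluorescence ratio at least 3 library SD, with starting fluorescence B-score inside 5 SD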
Target sequence (Q96LB2 whole entry, looked up): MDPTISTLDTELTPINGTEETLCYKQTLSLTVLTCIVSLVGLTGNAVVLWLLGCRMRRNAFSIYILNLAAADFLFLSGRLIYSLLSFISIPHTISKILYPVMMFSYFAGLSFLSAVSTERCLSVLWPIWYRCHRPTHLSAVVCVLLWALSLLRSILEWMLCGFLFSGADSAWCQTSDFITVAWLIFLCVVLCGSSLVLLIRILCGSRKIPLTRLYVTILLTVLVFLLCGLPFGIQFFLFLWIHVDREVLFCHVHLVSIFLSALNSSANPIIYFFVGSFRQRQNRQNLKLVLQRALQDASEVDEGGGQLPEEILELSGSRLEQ
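Test system: Stable human MrgX1 HEK293 cell line | Schedule: Overnight plating before 1 h dye loading | Read-out basis: Baseline-normalised fluorescence change ratio, B-scored | Detection: Kinetic calcium dye fluorescence, Fluo-4 NW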
RGS4 pot: RGS4 potentiation or activation; HEK293 M3R/inducible RGS4, carbachol calcium flux Fluo4; active compounds read low; B-score at 10 µM; actives 0.92% (n = 310,000); AID 463111;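 active = B-score of the integrated calcium signal more than 4 SD below the library mean, with starting fluorescence not abnormally high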;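 also: negative B-score means reduced calcium response which marks RGS4 activation or potentiation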
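Material: Inducible-RGS4 HEK293 cells carrying M3 receptor; also added: carbachol at ECmax as muscarinic agonist stimulus; incubation: compound preincubation 20 min at room temperature before agonist; signal: Fluo4-AM (2 µM) calcium-flux fluorescence, kinetic read; measure: integrated calcium ratio converted to B score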
MrgX1 PAM: allosterically activates human MrgX1 receptor signaling | MrgX1-HEK293, Fluo-4 calcium flux, FDSS; active compounds read high | actives 0.63% (n = 310,000) | Q96LB2 | B-score at 10 µM | AID 588675;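 active = plate-corrected calcium response at least 3 library SD above typical, normal starting fluorescence, not activating the receptor alone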;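 also: compound read alongside a low EC10 to EC30 dose of BAM8-22 agonist; peak minus trough fluorescence over baseline measured at the second addition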
RGS4 block: human RGS4 inhibition; actives 0.45% (n = 310,000); B-score at 10 µM; AID 463165; HEK293 M3R/RGS4 inducible, Fluo-4 calcium flux; active compounds read high; triggered by carbachol at its EC20; P49798;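 active = B-score, a plate-corrected calcium signal, over three deviations above library mean, with baseline fluorescence within five deviations of library mean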;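 also: RGS4 expression induced by doxycycline in cells with stable M3 receptor; B-score is computed from the integrated fluorescence ratio over baseline after carbachol; higher B-score means a larger calcium signal and so more RGS4 inhibition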
MrgX1 antagonist: antagonists of human MrgX1 receptor. AID 588676. MRGX1-HEK293 calcium flux, Fluo-4, BAM8-22 antagonism; active compounds read low. B-score at 10 µM. Q96LB2. actives 1.3% (n = 310,000);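 active = calcium-response B-score plate-corrected more than 3 library SD below zero, starting fluorescence within 5 deviations, no agonist response on first addition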;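 also: peak minus trough fluorescence over baseline after final BAM8-22 challenge near maximal dose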
Active calls of the source: *.

Results for COc1ccc(S(=O)(=O)/N=C2/NC(=O)/C(=C\c3ccco3)S2)cc1 ?
MrgX1 agonist: inactive; RGS4 pot: inactive; MrgX1 PAM: inactive; RGS4 block: inactive; MrgX1 antagonist: inactive

How did CCSc1nc(CC)c2c(c1C#N)CCCC2 do in these assays?
MrgX1 agonist: inactive; RGS4 pot: inactive; MrgX1 PAM: inactive; RGS4 block: inactive; MrgX1 antagonist: inactive

Results for N#Cc1ccccc1COC(=O)c1ccc(Br)o1 ?
MrgX1 agonist: inactive; RGS4 pot: inactive; MrgX1 PAM: inactive; RGS4 block: inactive; MrgX1 antagonist: inactive

Results for CCc1cc(Cn2nc(-c3ccccc3)cc2C(=O)NCc2cccs2)on1 ?
MrgX1 agonist: inactive; MrgX1 PAM: inactive; MrgX1 antagonist: inactive

Results for O=C(CCc1ccccc1)N=C1SC2CS(=O)(=O)CC2N1c1ccccc1 (configuration not stated) ?
MrgX1 agonist: inactive; RGS4 pot: inactive; MrgX1 PAM: inactive; RGS4 block: inactive; MrgX1 antagonist: inactive

How did C/C(CC(C)(C)C1CCCCC1)=N\NC(N)=S do in these assays?
MrgX1 agonist: inactive; RGS4 pot: inactive; MrgX1 PAM: inactive; RGS4 block: inactive; MrgX1 antagonist: -8.7*

What do the screens show for `COc1ccc(C)cc1Nc1nc(N)c2cc(OC)c(OC)cc2n1`?
MrgX1 agonist: inactive; RGS4 pot: inactive; MrgX1 PAM: inactive; RGS4 block: inactive; MrgX1 antagonist: -4.5*

What do the screens show for `Cc1[nH]c2ccccc2c1/C=N/Nc1ccc([N+](=O)[O-])cc1`?
MrgX1 agonist: inactive; RGS4 pot: inactive; MrgX1 PAM: inactive; RGS4 block: inactive; MrgX1 antagonist: -4.9*

How did O=C(NCc1cccnc1)c1ccc(-c2ccccc2[N+](=O)[O-])o1 do in these assays?
MrgX1 agonist: inactive; RGS4 pot: inactive; MrgX1 PAM: inactive; RGS4 block: inactive; MrgX1 antagonist: -5.9*

What do the screens show for `Cc1cccc([C@@H]2[C@@H]3C(=O)N(Cc4ccccc4)C(=O)[C@@H]3[C@]3(C)C(=O)N(c4cccc(Cl)c4)C(=O)N23)c1`?
MrgX1 agonist: inactive; RGS4 pot: inactive; MrgX1 PAM: inactive; RGS4 block: inactive; MrgX1 antagonist: inactive

How did O=C(Cc1ccccc1)Nc1cccc(-c2nnc(-c3ccco3)o2)c1 do in these assays?
MrgX1 agonist: inactive; RGS4 pot: inactive; MrgX1 PAM: inactive; RGS4 block: inactive; MrgX1 antagonist: inactive

What do the screens show for `O=[N+]([O-])c1cncc([N+](=O)[O-])c1Nc1ccccc1Cl`?
MrgX1 agonist: inactive; RGS4 pot: inactive; MrgX1 PAM: inactive; RGS4 block: inactive; MrgX1 antagonist: inactive

How did O=C(NC(=S)NNC(=O)c1ccc(Cl)cc1Cl)c1cccnc1 do in these assays?
MrgX1 agonist: inactive; RGS4 pot: inactive; MrgX1 PAM: inactive; RGS4 block: inactive; MrgX1 antagonist: inactive

Results for Cc1cccc(C)c1-n1cccc1/C=C1/C(=N)N2C(=NC1=O)SN=C2S(C)(=O)=O ?
MrgX1 agonist: inactive; RGS4 pot: -7.9*; MrgX1 PAM: inactive; RGS4 block: inactive; MrgX1 antagonist: inactive

What do the screens show for `CS(=O)(=O)N(CC(=O)NCc1ccccc1Cl)c1cccc([N+](=O)[O-])c1`?
MrgX1 agonist: inactive; RGS4 pot: inactive; MrgX1 PAM: inactive; RGS4 block: inactive; MrgX1 antagonist: inactive

How did COc1ccc(C(=O)NNC(=S)NC(=O)c2ccc(Br)o2)cc1OC do in these assays?
MrgX1 agonist: 53*; RGS4 pot: inactive; MrgX1 PAM: inactive; RGS4 block: inactive; MrgX1 antagonist: inactive

How did O=C1/C(=C/c2ccncc2)SC(=S)N1Cc1ccccc1 do in these assays?
MrgX1 agonist: inactive; RGS4 pot: inactive; MrgX1 PAM: inactive; RGS4 block: inactive; MrgX1 antagonist: inactive

What do the screens show for `N#Cc1c(NC(=O)CSc2nc(N)cc(=O)[nH]2)sc2c1CCCCCC2`?
MrgX1 agonist: inactive; RGS4 pot: inactive; MrgX1 PAM: inactive; RGS4 block: inactive; MrgX1 antagonist: inactive

How did O=C(Cn1nc(CNc2ccc(Cl)cc2)[n+]2c1CCCCC2)c1ccccc1 do in these assays?
MrgX1 agonist: inactive; RGS4 pot: inactive; MrgX1 PAM: inactive; RGS4 block: inactive; MrgX1 antagonist: inactive
